Reference: ChEMBL document CHEMBL1157640, “Exploration of inhibitors for diaminopimelate aminotransferase” (Bioorg Med Chem, 2010)
pIC50: −log10 of the molar value. Activity calls are given as the source filed them. The calls are words filed in the database; no cut-off is given here.

How the values were obtained:
[1] = target: LL-diaminopimelate aminotransferase, chloroplastic (Arabidopsis thaliana) (UniProt Q93ZN9); test: Inhibition of Arabidopsis thaliana LL-DAP-AT expressed in Escherichia coli at 10 uM by aminobenzaldehyde-based assay
Outline: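 Robotic 96-well screen against C-terminal His6-tagged A. thaliana LL-DAP-AT (0.0043 mg/mL final) in 100 mM HEPES-KOH pH 7.6, with 8.5 mM 2-oxoglutarate, 7 mM OAB and 2.0 mM LL-DAP final. Inhibitor 10 µM final in DMSO, assuming MW 500. Absorbance at 440 nm read in triplicate before enzyme addition and after 3 h at room temperature. Activity taken relative to no-inhibitor wells; no-enzyme wells served as blank.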

[2] = target: LL-diaminopimelate aminotransferase, chloroplastic (Arabidopsis thaliana, UniProt Q93ZN9); test: Inhibition of Arabidopsis thaliana LL-DAP-AT expressed in Escherichia coli by aminobenzaldehyde-based assay; details: for pIC50: read-out: IC50
Outline: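 His6-tagged A. thaliana LL-DAP-AT (0.0043 mg/mL final) in 1 mL cuvettes with 100 mM HEPES-KOH pH 7.6, 8.5 mM 2-OG, 7 mM OAB and 2.0 mM LL-DAP. Inhibitor at 5–200 µM final, added in 50 µL DMSO. A440 followed for 200 min, read every 2 min.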

Salmonella typhimurium = test: Antimicrobial activity against Salmonella Typhimurium ATCC 23564 at <200 ug/mL; assay type: functional, organism-based; details: Salmonella enterica subsp. enterica serovar Typhimurium
Outline: (§1)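 Soft agar overlay (0.75% w/v) seeded with 1% overnight culture of indicator strain, poured over 1.5% w/v solid agar; LB medium for Gram-negative, M17 for Gram-positive. 10 µL of test solution spotted and air-dried, with solvent controls (acetonitrile or methanol). Incubated overnight, 37 °C Gram-negative, 30 °C Gram-positive; scored for growth-inhibition halos.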

Pseudomonas aeruginosa = test: Antimicrobial activity against Pseudomonas aeruginosa ATCC 15442 at <200 ug/mL; assay type: functional, organism-based; outline: as §1
Escherichia coli = test: Antimicrobial activity against Escherichia coli DH5alpha at <200 ug/mL; assay type: functional, organism-based; outline: as §1
Carnobacterium divergens = test: Antimicrobial activity against Carnobacterium divergens LV13 at <200 ug/mL; assay type: functional, organism-based; outline: as §1
Staphylococcus aureus = test: Antimicrobial activity against Staphylococcus aureus ATCC 25923 at <200 ug/mL; assay type: functional, organism-based; outline: as §1
[3] = target: LL-diaminopimelate aminotransferase, chloroplastic (Arabidopsis thaliana) (UniProt Q93ZN9); test: Inhibition of Arabidopsis thaliana LL-DAP-AT expressed in Escherichia coli assessed as time independent type of inhibition by aminobenzaldehyde-based assay
Outline: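 Enzyme (100 µL) and inhibitor (50 µL) were preincubated for six different times, then added to 850 µL of OAB-coupled substrate buffer. Inhibitor level was chosen from the IC50. A440 recorded as in the IC50 assay, with positive and no-enzyme controls. Time independence was judged by whether percent inhibition changed with preincubation time.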

Sequence of LL-diaminopimelate aminotransferase, chloroplastic (Arabidopsis thaliana) (Q93ZN9 whole entry): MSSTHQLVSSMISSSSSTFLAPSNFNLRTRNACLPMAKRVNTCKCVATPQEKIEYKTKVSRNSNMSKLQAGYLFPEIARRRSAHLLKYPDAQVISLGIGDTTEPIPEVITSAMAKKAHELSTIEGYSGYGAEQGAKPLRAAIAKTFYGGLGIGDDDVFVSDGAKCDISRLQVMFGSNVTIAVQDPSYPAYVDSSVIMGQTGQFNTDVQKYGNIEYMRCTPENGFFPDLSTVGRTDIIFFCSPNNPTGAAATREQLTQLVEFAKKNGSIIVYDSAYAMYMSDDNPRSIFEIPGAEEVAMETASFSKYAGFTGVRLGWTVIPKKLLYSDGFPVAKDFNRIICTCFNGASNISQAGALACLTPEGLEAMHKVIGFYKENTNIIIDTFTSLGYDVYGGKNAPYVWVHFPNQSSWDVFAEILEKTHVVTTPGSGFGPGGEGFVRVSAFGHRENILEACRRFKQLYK
Sequence of LL-diaminopimelate aminotransferase, chloroplastic (Q93ZN9 whole entry): as above

Row | Structure (SMILES) | inhibition [1] | pIC50 [2] | also measured
1 | COc1ccc(OC)c(Nc2nc3ccccc3nc2NS(=O)(=O)c2cccc([N+](=O)[O-])c2)c1 | 13% | 3.82 | 
2 | CCN1C(=O)/C(=C/c2ccccc2)SC1=S |  | < 3.70 | 
3 | CC(=O)c1ccc(Nc2nc(-c3cc4ccccc4oc3=O)cs2)cc1 | 16% | < 3.70 | 
4 | Cc1ccc(NC(=O)/C(C#N)=C/c2ccc(N(C)C)o2)cc1C | 14% | < 3.70 | 
5 | NNC(=O)c1cc2ccccc2cc1NS(=O)(=O)c1ccccc1 | 33% | 5.30 | inhibition (Salmonella typhimurium): inactive; inhibition (Pseudomonas aeruginosa): inactive; inhibition (Escherichia coli): inactive; inhibition (Carnobacterium divergens): inactive; inhibition (Staphylococcus aureus): inactive
6 | O=C1NC(=S)N(c2cccc(Br)c2)C(=O)/C1=C\c1ccco1 | 17% | < 3.70 | 
7 | COc1ccc(N2C(=O)NC(=O)/C(=C/c3ccc(-c4cccc(Cl)c4)o3)C2=O)cc1 | 20% | 4.38 | 
8 | N=C1NC(=O)/C(=C/c2ccc(-c3ccc([N+](=O)[O-])cc3Br)o2)S1 | 13% | 4.07 | 
9 | COc1ccc(C=C2C(=O)NC(=S)NC2=O)cc1OCc1ccccc1Cl | 48% | 3.92 | 
10 | Cc1ccc(C2=NC(=O)/C(=C/c3cc4c(cc3Br)OCO4)S2)cc1 | 13% | 3.89 | 
11 | COc1ccc(/C=C2/C=C(c3ccccc3)OC2=O)c(OC)c1 | 14% | 3.80 | 
12 | Cc1nc(C)c(C(=O)/C=C2/Nc3ccccc3NC2=O)s1 | 18% | 4.25 | 
13 | NN1C(=O)/C(=C/c2ccc(Cl)cc2)SC1=S |  |  | IC50 [2]: Not Active
14 | CCN1C(=O)/C(=C/c2cccc3ccccc23)SC1=S |  | 3.70 | 
15 | Cc1ccc(N2C(=O)/C(=C\c3cc4ccccc4[nH]3)C(=O)NC2=S)cc1 | 16% | 3.79 | 
16 | CC(=O)/N=C1\NC(=O)/C(=C/c2ccc(-c3ccc([N+](=O)[O-])cc3)o2)S1 | 52% | 4.11 | 
17 | CCN1C(=O)/C(=C/c2ccc(Cl)cc2)SC1=S |  | 3.70 | 
18 | COc1cc(-c2nnc(SCC(=O)c3ccc(F)cc3)n2-c2ccccc2)cc(OC)c1OC | 14% | < 3.70 | 
19 | N/C(=N\[N+](=O)[O-])N/N=C\c1ccc(-c2cccc([N+](=O)[O-])c2)o1 | 13% | < 3.70 | 
20 | O=C1/C(=C/c2cn(-c3ccccc3)nc2-c2cccs2)SC(=S)N1C1CCS(=O)(=O)C1 (configuration not stated) | 13% | 3.93 | 
21 | C=C(C)COc1ccc2c(c1)oc(=O)c1cc(OC)ccc12 | 25% | < 3.70 | 

Row | Structure (SMILES) | inhibition [1] | pIC50 [2] | also measured
22 | O=C1NC(=S)S/C1=C\c1ccccc1O |  | < 3.70 | 
23 | COc1ccc(/C=C2\SC(=S)NC2=O)cc1I | 29% | 3.74 | 
24 | COc1cc(OC)c(OC)cc1/C=N/n1c(S)nnc1-c1ccc(C)cc1 | 18% | < 3.70 | 
25 | C=CCN1C(=O)/C(=C\c2cc3ccccc3n2C)C(=O)NC1=S | 35% | 4.12 | 
26 | Cc1ccsc1/C=C1\SC(=S)N(C(C)c2ccccc2)C1=O (configuration not stated) | 13% | 3.90 | 
27 | CN(C)c1ccc(/C=C2\SC(=S)NC2=O)cc1 |  | 3.90 | 
28 | O=C(N/N=C/c1ccc(O)cc1O)c1[nH]c2ccc([N+](=O)[O-])cc2c1-c1ccccc1 | 15% | 4.35 | 
29 | O=C1NC(=S)S/C1=C\c1ccc(Cl)cc1 |  | < 3.70 | 
30 | CCOC(=O)C1=C(Nc2ccc([N+](=O)[O-])cc2)S/C(=C\c2ccc(N(C)C)cc2)C1=O | 19% | 3.85 | 
31 | NN1C(=O)/C(=C/c2ccccc2)SC1=S |  |  | IC50 [2]: Not Active
32 | C=CCN1C(=O)NC(=O)/C(=C/c2ccc(-c3ccc(C(=O)OCC)cc3)o2)C1=O | 16% | < 3.70 | 
33 | Cc1ccsc1/C=C1\SC(=S)N(CC2CCCO2)C1=O (configuration not stated) | 14% | < 3.70 | 
34 | CC(=O)NN1C(=O)/C(=C/c2ccc(Br)o2)SC1=S | 13% | 4.39 | inhibition [3]: Active
35 | CCN1C(=O)/C(=C/c2ccc(OC)cc2)SC1=S |  | < 3.70 | 
36 | CCN1C(=O)/C(=C/c2cc(Cc3ccccc3Cl)ccc2O)SC1=S | 13% | 4.34 | inhibition [3]: Active
37 | Cc1[nH]n(-c2ccccc2)c(=O)c1C=C1C(=O)N(C)C(=O)N(C)C1=O | 20% | 4.35 | inhibition [3]: Active
38 | COc1ccc(/C=C2\SC(=S)NC2=O)cc1 |  | 3.85 | 
39 | O=C(Cn1c(/C=C2/C(=O)NC(=O)N(c3cccc(F)c3)C2=O)cc2ccccc21)Nc1ccccc1 | 18% | 4.28 | 
40 | Cc1ccc(OCCn2c(C=C3C(=O)NC(=O)NC3=O)cc3ccccc32)cc1C | 28% | 4.00 | 
41 | COc1ccc(/C=C2\SC(=S)N(NC(C)=O)C2=O)cc1 |  | < 3.70 | 
42 | CC(=O)NN1C(=O)/C(=C/c2ccccc2)SC1=S |  |  | IC50 [2]: Not Active

Row | Structure (SMILES) | inhibition [1] | pIC50 [2] | also measured
43 | COc1ccc(/C=C2\SC(=S)N(N)C2=O)cc1 |  | 3.81 | 
44 | CN1C(=O)/C(=C/c2cc3ccccc3n2CC(=O)O)C(=O)N(c2ccc(Cl)cc2)C1=O | 14% | 4.19 | 
45 | CC(=O)NN1C(=O)/C(=C/c2ccc(-c3ccc([N+](=O)[O-])cc3)o2)SC1=S |  | 4.14 | 
46 | Cc1c(C(=O)NC(=S)Nc2ccc3oc(-c4ccccc4Cl)nc3c2)oc2ccccc12 | 19% | 4.08 | 
47 | O/C(=C\c1nc2ccccc2nc1O)c1cccs1 | 15% | 4.51 | 
48 | CN1C(=O)C(=Cc2cccn2-c2cccc([N+](=O)[O-])c2)C(=O)N(C)C1=O | 13% | < 3.70 | 
49 | Cc1ccc(N2C(=O)/C(=C\c3cc4ccccc4n3CC(=O)O)C(=O)N(C)C2=O)cc1 | 17% | 4.43 | 
50 | O=C(N/N=C/c1ccc(F)cc1)c1cc(-c2ccc3ccccc3c2)n[nH]1 | 14% | 3.79 | 
51 | C=CCN1C(=O)/C(=C2/C(=O)N(S(=O)(=O)c3ccc(OC)cc3)c3ccccc32)SC1=S | 18% | 3.71 | 
52 | CCN1C(=O)/C(=C/c2ccccc2O)SC1=S |  | < 3.70 | 
53 | O=C1OC(c2ccccc2Cl)=N/C1=C/c1ccc(OC(=O)c2ccccc2Cl)c(O)c1 | 30% | 4.09 | 
54 | C/C(=N\NC(=O)c1cc(C2CC2)n[nH]1)c1ccc(C)cc1 | 14% | < 3.70 | 
55 | CCOC(=O)C1=C(Nc2ccc(OC)cc2)S/C(=C\c2ccc(N(C)C)cc2)C1=O | 22% | < 3.70 | 
56 | COc1ccccc1N1C(=O)/C(=C\c2cc3ccccc3n2Cc2ccccc2)C(=O)NC1=S | 20% | 4.21 | 
57 | O=C1NC(=S)S/C1=C\c1cccc2ccccc12 |  |  | IC50 [2]: Not Active
58 | O=C1NC(=S)S/C1=C\c1ccccc1[N+](=O)[O-] |  |  | IC50 [2]: Not Active
59 | Cc1ccc(S(=O)(=O)N2C(=O)/C(=C3\SC(=S)NC3=O)c3ccccc32)cc1 | 25% | 4.15 | 
60 | CC(=O)NN1C(=O)/C(=C/c2ccc(Cl)cc2)SC1=S |  |  | IC50 [2]: Not Active
61 | C=CCN1C(=O)/C(=C\c2cc3ccccc3n2Cc2ccc([N+](=O)[O-])cc2)C(=O)NC1=S | 33% | 4.16 | 
